Source: ChEMBL document CHEMBL1132282, “Discovery of novel non-peptide CCR1 receptor antagonists” (J Med Chem, 1999)

Key:
[1] = target: T1, C-C chemokine receptor type 1 (Homo sapiens, UniProt P32246); test: Inhibition of [125I]-MIP-1 alpha binding to recombinant human C-C chemokine receptor type 1 expressed in HEK293 cells; assay type: cell-based
T1 sequence (P32246 whole entry): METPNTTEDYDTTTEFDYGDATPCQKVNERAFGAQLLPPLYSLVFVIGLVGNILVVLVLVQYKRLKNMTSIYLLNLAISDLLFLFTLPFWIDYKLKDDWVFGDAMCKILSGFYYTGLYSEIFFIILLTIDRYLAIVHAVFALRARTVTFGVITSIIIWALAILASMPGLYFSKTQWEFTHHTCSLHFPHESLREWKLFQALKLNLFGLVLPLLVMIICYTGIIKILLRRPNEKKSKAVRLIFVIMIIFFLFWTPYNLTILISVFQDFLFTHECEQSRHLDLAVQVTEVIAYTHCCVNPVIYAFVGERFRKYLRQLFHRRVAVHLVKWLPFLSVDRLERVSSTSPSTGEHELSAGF

[2] = target: T1, C-C chemokine receptor type 1; test: Inhibition of MIP-1-alpha-induced intracellular calcium mobilization in HEK293 cells expressing human CCR1 receptor; assay type: functional, cell-based
Procedure, shortened: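 HEK-293 cells overexpressing human CCR1 plated at 80 000 cells/well on poly-D-lysine, cultured one day, loaded with 4 μM Fluo-3 for 1 h at 37 °C in HBSS/Hepes with probenecid, then washed. Compound pretreatment 10 min at 37 °C, then 30 nM MIP-1α stimulation. FLIPR fluorescence read over 3 min at 37 °C. Six-concentration dose curves give IC50.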

Row | SMILES | Ki [1] [µM] | IC50 [2] [µM]
1 | N#CC(CCCN1CCC(O)(c2ccc(Cl)cc2)CC1)c1cccnc1 (configuration not stated) | 1 | 
2 | N#CC(CCCN1CCC(O)(c2ccc(Cl)cc2)CC1)c1ccc2ccccc2c1 (configuration not stated) | 0.206 | 7.1
3 | N#CC(CCCN1CCC(O)(c2ccc(Cl)cc2)CC1)c1ccc(OCc2ccccc2)cc1 (configuration not stated) | 3.43 | 
4 | N#CC(CCCN1CCC(O)(c2cccc(Cl)c2)CC1)(c1ccccc1)c1ccccc1 | 0.385 | 
5 | Cc1ccccc1C1(O)CCN(CCCC2(C#N)c3ccccc3CSc3ccccc32)CC1 (configuration not stated) | 0.164 | 
6 | COc1ccc(C(C#N)CCCN2CCC(O)(c3ccc(Cl)cc3)CC2)cc1Br (configuration not stated) | 0.074 | 1.9
7 | N#CC(CCCN1CCC(O)(c2ccc(C(F)(F)F)cc2)CC1)(c1ccccc1)c1ccccc1 | 0.153 | 
8 | N#CC(CCCN1CCC(O)(c2ccc(Cl)cc2)CC1)c1cccc([N+](=O)[O-])c1 (configuration not stated) | 0.51 | 
9 | COC(=O)C(C#N)(CCCN1CCC(O)(c2ccc(Cl)cc2)CC1)c1ccccc1 (configuration not stated) | 0.053 | 
10 | OC1(c2ccc(Cl)cc2)CCN(CCCC(c2ccccc2)c2ccccc2)CC1 | 0.116 | 8.7
11 | N#CC(CCCN1CCC(CO)(c2ccccc2)CC1)(c1ccccc1)c1ccccc1 | 7.5 | 
12 | N#CC(CCCN1CCC(O)(c2ccc(I)cc2)CC1)(c1ccccc1)c1ccccc1 | 0.233 | 
13 | NCC(CCCN1CCC(O)(c2ccc(Cl)cc2)CC1)(c1ccccc1)c1ccccc1 | 0.244 | 
14 | N#CC(CCCN1CCC(O)(c2ccc(Cl)cc2)CC1)c1ccccc1Br (configuration not stated) | 0.366 | 
15 | N#CC1(CCCN2CCC(O)(c3cccc(C(F)(F)F)c3)CC2)c2ccccc2CSc2ccccc21 (configuration not stated) | 0.623 | 
16 | N#CC(CCCN1CCC(O)(c2ccc3ccccc3c2)CC1)(c1ccccc1)c1ccccc1 | 0.715 | 
17 | N#Cc1ccc(C2(O)CCN(CCCC(C#N)(c3ccccc3)c3ccccc3)CC2)cc1 | 0.092 | 10.9
18 | N#CC1(CCCN2CCC(O)(c3ccc(Cl)cc3)CC2)c2ccccc2C[S+]([O-])c2ccccc21 (stereo in doubt; 6p) | 0.054 | 
19 | N#CC(CCCN1CCC(O)(c2ccc(Cl)cc2)CC1)c1ccccc1O (configuration not stated) | 0.79 | 
20 | C[N+]1(CCCC(C#N)c2ccc3ccccc3c2)CCC(O)(c2ccc(Cl)cc2)CC1 (configuration not stated) | 0.022 | 0.7
21 | N#CC(CCCN1CCC(O)(c2cccs2)CC1)(c1ccccc1)c1ccccc1 | 1.02 | 
22 | N#CC(CCCN1CCC(O)(c2cc(Cl)cc(Cl)c2)CC1)(c1ccccc1)c1ccccc1 | 1.33 | 
23 | N#CC(CCCN1CCC(O)(c2ccc(Cl)cc2)CC1)(c1ccccc1)N1CCCCC1 (configuration not stated) | 0.13 | 4.8

Row | SMILES | Ki [1] [µM] | IC50 [2] [µM]
24 | C[N+]1(CCCC(C#N)(c2ccccc2)c2ccccc2)CCC(O)(c2ccc(Cl)cc2)CC1 (configuration not stated) | 0.008 | 
25 | N#CC(CCCN1CCC(O)(c2ccccn2)CC1)(c1ccccc1)c1ccccc1 | 0.906 | 
26 | CCOC(=O)C(C#N)(CCCN1CCC(O)(c2ccc(Cl)cc2)CC1)c1ccccc1 (configuration not stated) | 0.033 | 7
27 | N#CC1(CCCN2CCC(O)(c3ccc(Cl)cc3)CC2)c2ccccc2CSc2ccccc21 (configuration not stated) | 0.024 | 7
28 | N#CC(CCCCN1CCC(O)(c2ccc(Cl)cc2)CC1)(c1ccccc1)c1ccccc1 | 0.078 | 1.6
29 | CC(C#N)(CCCN1CCC(O)(c2ccc(Cl)cc2)CC1)c1ccccc1 (configuration not stated) | 0.46 | 
30 | N#CC(CCCCl)(CCCN1CCC(O)(c2ccc(Cl)cc2)CC1)c1ccccc1 (configuration not stated) | 0.051 | 8.3
31 | N#Cc1ccccc1C(C#N)CCCN1CCC(O)(c2ccc(Cl)cc2)CC1 (configuration not stated) | 0.098 | 5.8
32 | N#CC1(CCCN2CCC(O)(c3ccc(F)cc3)CC2)c2ccccc2CSc2ccccc21 (configuration not stated) | 0.044 | 3
33 | CN(C)c1ccc(C2(O)CCN(CCCC(C#N)(c3ccccc3)c3ccccc3)CC2)cc1 | 1.16 | 
34 | CCCCC1(O)CCN(CCCC(C#N)(c2ccccc2)c2ccccc2)CC1 | 4.01 | 
35 | N#CC(CCCCCN1CCC(O)(c2ccc(Cl)cc2)CC1)(c1ccccc1)c1ccccc1 | 0.099 | 5.6
36 | N#CC(CCCN1CCC(O)(c2ccc(Cl)cc2)CC1)c1ccsc1 (configuration not stated) | 0.236 | 9.8
37 | N#CC(CCCN1CCC(O)(c2ccc(Cl)cc2)CC1)c1ccccc1Cl (configuration not stated) | 0.306 | 
38 | N#CC1(CCCN2CCC(O)(c3ccc(Cl)cc3)CC2)c2ccccc2Oc2ccccc21 | 0.234 | 
39 | N#CC1(CCCN2CCC(O)(c3ccc(Cl)cc3)CC2)c2ccccc2CCc2ccccc21 | 0.045 | 7.7
40 | N#CC(CCCN1CCC(O)(c2ccc(Cl)cc2)CC1)c1ccc(O)cc1 (configuration not stated) | 0.975 | 
41 | N#CC(CCCN1CCC(O)(c2ccc(Cl)cc2)CC1)c1cccc(O)c1 (configuration not stated) | 0.156 | 9
42 | N#CC(CCCN1CCC(O)(c2ccc(Cl)cc2)CC1)c1ccccc1 (configuration not stated) | 0.054 | 
43 | C[N+]1(CCCC(c2ccccc2)c2ccccc2)CCC(O)(c2ccc(Cl)cc2)CC1 (configuration not stated) | 0.006 | 1.8
44 | N#CC(CCN1CCC(O)(c2ccc(Cl)cc2)CC1)(c1ccccc1)c1ccccc1 | 4.06 | 0.4
45 | CN1C(=O)c2ccccc2C(C#N)(CCCN2CCC(O)(c3ccc(Cl)cc3)CC2)c2ccccc21 (configuration not stated) | 0.032 | 3.3
46 | N#CC1(CCCN2CCC(O)(c3ccc(Cl)c(C(F)(F)F)c3)CC2)c2ccccc2CSc2ccccc21 (configuration not stated) | 0.224 | 

Row | SMILES | Ki [1] [µM] | IC50 [2] [µM]
47 | N#CC(CCCN1CCC(O)(c2ccc(Cl)cc2)CC1)c1c(F)c(F)c(F)c(F)c1F (configuration not stated) | 0.33 | 
48 | N#CC(CCCN1CCC(O)(c2ccc(Cl)cc2)CC1)c1ccccc1F (configuration not stated) | 0.371 | 
49 | N#CC(CCCN1CCC(O)(c2ccc(Cl)cc2)CC1)c1cccc(Oc2ccccc2)c1 (configuration not stated) | 0.908 | 
50 | N#CC(CCCN1CCC(O)(c2cccnc2)CC1)(c1ccccc1)c1ccccc1 | 0.206 | 
51 | N#CC(CCCN1CCC(O)(c2ccc(Cl)cc2)CC1)c1ccccn1 (configuration not stated) | 0.584 | 
52 | N#CC1(CCCN2CCC(O)(Cc3ccccc3)CC2)c2ccccc2CSc2ccccc21 (configuration not stated) | 0.405 | 
53 | N#CC(CCCN1CCC(O)(c2ccc(Cl)cc2)CC1)(c1ccccc1)C1CCCCC1 (configuration not stated) | 0.4 | 
54 | O=C(NCC(CCCN1CCC(O)(c2ccc(Cl)cc2)CC1)(c1ccccc1)c1ccccc1)NC1CCNCC1 | 0.009 | 
55 | COc1cc(C(C#N)CCCN2CCC(O)(c3ccc(Cl)cc3)CC2)cc(OC)c1OC (configuration not stated) | 0.497 | 
56 | COc1ccc(C(C#N)CCCN2CCC(O)(c3ccc(Cl)cc3)CC2)cc1 (configuration not stated) | 0.359 | 
57 | N#CC1(CCCN2CCC(O)(c3ccc(Br)cc3)CC2)c2ccccc2CSc2ccccc21 (configuration not stated) | 0.022 | 
58 | N#CC1(CCCN2CCC(O)(c3ccc(Cl)cc3)CC2)c2ccccc2C[S+]([O-])c2ccccc21 (stereo in doubt; 6q) | 0.071 | 
59 | N#CC(CCCN1CCC(O)(c2ccc(Cl)cc2)CC1)c1ccc(F)cc1 (configuration not stated) | 0.533 | 
60 | N#CC(CCCN1CCC(O)(c2ccc(F)cc2)CC1)(c1ccccc1)c1ccccc1 | 0.136 | 
61 | N#CC1(CCCN2CCC(O)(c3ccc(Br)cc3)CC2)c2ccccc2Cc2ccccc21 | 0.029 | 
62 | COc1ccc(C2(O)CCN(CCCC(C#N)(c3ccccc3)c3ccccc3)CC2)cc1 | 0.347 | 
63 | Cn1cccc1C(C#N)CCCN1CCC(O)(c2ccc(Cl)cc2)CC1 (configuration not stated) | 0.429 | 
64 | CCOc1ccc(C(C#N)CCCN2CCC(O)(c3ccc(Cl)cc3)CC2)cc1 (configuration not stated) | 1.42 | 
65 | CCC(C#N)(CCCN1CCC(O)(c2ccc(Cl)cc2)CC1)c1ccccc1 (configuration not stated) | 0.093 | 
66 | N#CC(CCCN1CCC(O)(c2ccc(Cl)cc2)CC1)c1ccc(Cl)cc1 (configuration not stated) | 0.463 | 
67 | COC(=O)C(CCCN1CCC(O)(c2ccc(Cl)cc2)CC1)(c1ccccc1)c1ccccc1 | 0.406 | 
68 | N#CC1(CCCN2CCC(O)(c3ccccc3)CC2)c2ccccc2CSc2ccccc21 (configuration not stated) | 0.203 | 
